Experimental findings from ChEMBL document CHEMBL1133861, “A novel class of highly potent, selective, and non-peptidic inhibitor of Ras farnesyltransferase (FTase)” (Bioorg Med Chem Lett, 2001) are described below.

The target of assay [1] is T1, Protein farnesyltransferase (Homo sapiens, UniProt P49354+P49356). Nature of the assay: Inhibition of farnesyltransferase activity against H-Ras. Type of assay: protein-complex assay. In outline: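 FTase (16.6 nM) incubated 30 min at 37 °C with H-Ras substrate, [3H]farnesyl pyrophosphate and serially diluted compound. Buffer: 50 mM HEPES pH 7.4, KCl, MgCl2, ZnCl2, 0.5% N-octylglucoside, 10 mM DTT. Reactions quenched with 10% HCl in ethanol. Farnesylated Ras captured on glass-fiber filters and scintillation counted. IC50 is the concentration halving [3H]FPP incorporation; mean of three experiments.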

Assay [2] deals with T1, Protein farnesyltransferase. Kind of assay: Inhibition of farnesyltransferase activity against K-Ras. Type of assay: protein-complex assay. In outline: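 K-Ras used as acceptor substrate with FTase (16.6 nM) and [3H]FPP plus serially diluted inhibitor, 30 min at 37 °C, in HEPES pH 7.4 buffer with Mg2+, Zn2+, KCl, octylglucoside and DTT. Stopped with acidic ethanol, then filter binding and scintillation counting of labeled K-Ras. IC50 is 50% reduction of [3H]FPP transfer; mean of three determinations.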

Assay [3] has as its target Geranylgeranyl transferase type I (Homo sapiens, UniProt P49354+P53609). Nature of the assay: Inhibition of Geranylgeranyl transferase type I. Type of assay: protein-complex assay.
In assay [4] the test system is EJ. Nature of the assay: Percent inhibition of tumor growth relative to control tumors in tumor xenograft nude mice (with p<0.001 compared to control) against EJ at a dose of 40 mg/kg, bid on day 15;Regression. Type of assay: functional, organism-based. Set-up: dose 40 mg/kg. The conditions noted are these: Homo sapiens. The procedure, abridged:
(§1)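 Female athymic BALB/c nu/nu mice, 5–7 weeks old, acclimated ≥1 week, inoculated s.c. intrascapularly with 10^7 tumor cells. Tumour volume measured in three dimensions every three days as 1/6·π·L·W·H. At ~100 mm3 mice randomised, 8 per group (Day 0). Dosing by gastric gavage twice daily from Day 1 for 21 days; vehicle 0.9% saline. Ulcerated tumours excluded; Student's t-test.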

For assay [5], the system named is EJ. Nature of the assay: Percent inhibition of tumor growth relative to control tumors in tumor xenograft nude mice (with p<0.001 compared to control) against EJ at a dose of 60 mg/kg, bid on day 15;Regression. Type of assay: functional, organism-based. Set-up: dose 60 mg/kg. Particulars: Homo sapiens. The procedure, abridged:
as §1

Assay [6] has as its system A549. Kind of assay: Inhibition of anchorage independent growth of human tumor cell line A549 K-ras-transformed in soft agar. Type of assay: functional. In outline:
(§2)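 Cells adapted 2–3 days in DMEM + 10% FBS after thawing. Bottom layer 0.5% agar with DMEM/FBS and compound; top layer 0.33% agar with compound, cells at 2–5×10^3 cells/mL. Colonies counted by microscope after two weeks in humidified CO2 incubator. GI50 from plot of % colony growth versus log10 concentration for each cell line.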

Assay [7] relates to EJ. Nature of the assay: Inhibition of anchorage independent growth of human tumor cell line EJ H-ras-transformed in soft agar. Type of assay: functional. In outline: as §2
Assay [8] has as its system EJ. Kind of assay: Percent inhibition of tumor growth relative to control tumors in tumor xenograft nude mice against EJ at a dose of 20 mg/kg, bid on day 15;p<0.001. Type of assay: functional, Homo sapiens. The conditions noted are these: Mus musculus, 360 h. The procedure, abridged:
as §1

Assay [9] has as its system HCT-116. Nature of the assay: Inhibition of anchorage independent growth of human tumor cell line HCT116 K-ras-transformed in soft agar. Type of assay: functional. In outline:
as §2

Assay [10] concerns HCT-116. Nature of the assay: Percent inhibition of tumor growth relative to control tumors in tumor xenograft nude mice against HCT116 at a dose of 40 mg/kg, bid on day 21;p<0.001. Type of assay: functional, Homo sapiens. The conditions noted are these: Mus musculus, HCT-116, 504 h. The procedure, abridged:
as §1

Assay [11] concerns HCT-116. Nature of the assay: Percent inhibition of tumor growth relative to control tumors in tumor xenograft nude mice against HCT116 at a dose of 60 mg/kg, bid on day 21;p<0.001. Type of assay: functional, Homo sapiens. Particulars: Mus musculus, HCT-116, 504 h. The procedure, abridged:
as §1

In assay [12] the test system is HT-29. Nature of the assay: Inhibition of anchorage independent growth of human tumor cell line HT-29 K-ras-transformed in soft agar. Type of assay: functional. The procedure, abridged: as §2
Assay [13] concerns T-24. Nature of the assay: Inhibition of anchorage independent growth of human tumor cell line T24 H-ras-transformed in soft agar. Type of assay: functional. The procedure, abridged: as §2

As a reminder, the IC50 is the midpoint of a concentration-inhibition curve. A high value points to lower potency. Regarding `Cn1cncc1Cn1cc(C(=O)N2CCOCC2)c(-c2cccc3ccccc23)c1`, the IC50 in assay [1] was 3 nM; in [2] it was 100 nM; in assay [3], more than 100000 nM.
For the compound `O=C(c1cn(Cc2cncn2Cc2ccccc2)cc1-c1cccc2ccccc12)N1CCOCC1`, the IC50 was 1.5 nM in assay [1] and 2.1 nM in [2].
The compound `O=C(c1cn(Cc2cnc[nH]2)cc1-c1ccccc1)N1CCOCC1` returned an IC50 in assay [1] of 2000 nM.
As to `CN1CCN(C(=O)c2cn(Cc3cncn3Cc3ccc4c(c3)OCO4)cc2-c2cccc3ccccc23)CC1` [listing 1 of 3 here], the inhibition result in assay [4] and in assay [5] was “Regression” each time.
`CCOC(=O)c1cn(Cc2c[nH]cn2)cc1-c1cccc2ccccc12` showed an IC50 in assay [1] of 500 nM.
As to `CN1CCN(C(=O)c2cn(Cc3cncn3Cc3ccc4c(c3)OCO4)cc2-c2cccc3ccccc23)CC1` [listing 2 of 3 here], the IC50 in [1] turned out to be 0.9 nM; in assay [3], 16000 nM.
For `O=C(c1cn(Cc2cncn2Cc2ccc3c(c2)OCO3)cc1-c1cccc2ccccc12)N1CCOCC1`, in that order: 0.9 nM and 12000 nM.
Compound `COCCN(C)C(=O)c1cn(Cc2cncn2Cc2ccc3c(c2)OCO3)cc1-c1cccc2ccccc12` came in with an IC50 in [3] of 10000 nM.
Compound `O=C(c1cn(Cc2c[nH]cn2)cc1-c1cccc2ccccc12)N1CCOCC1` showed an IC50 in assay [2] of 1830 nM.
As usually defined, the GI50 is the concentration at which growth is held to half of that of the control. A low value points to more potent growth inhibition. What is called inhibition in vivo is the share of the control response that was lost under treatment. Regarding `CN1CCN(C(=O)c2cn(Cc3cncn3Cc3ccc4c(c3)OCO4)cc2-c2cccc3ccccc23)CC1` [listing 3 of 3 here], the GI50 was 1.2 nM in assay [6]; 0.56 nM in assay [7]; 17.6 nM in assay [9]; 4.5 nM in assay [12]; 0.45 nM in assay [13]. At 20 mg/kg the inhibition in vivo in assay [8] was 78%. Also, at 40 mg/kg the inhibition in vivo in assay [10] was 43%. This compound came in with an inhibition in vivo at 60 mg/kg in [11] of 55%.
